Laboratory results published in ChEMBL document CHEMBL5357044, “Discovery of a dual-acting inhibitor of interleukin-1β and STATs for the treatment of inflammatory bowel disease” (RSC Med Chem, 2024).
Calls of active or inactive are those of the source. The calls are words filed in the database; no cut-off is given here.

What was measured:
[1] = target: NACHT, LRR and PYD domains-containing protein 3 (Mus musculus) (UniProt Q8R4B8); assay: Inhibition of NLRP3 inflammasome activation in mouse J774.A1 cells assessed as NLRP3 ubiquitination at 100 nM pretreated for 1 hr followed by nigericin treatment for 1 hr; details: time 2.0 hrs
NACHT, LRR and PYD domains-containing protein 3 (Mus musculus), sequence (Q8R4B8 whole entry, the tested form may be a part): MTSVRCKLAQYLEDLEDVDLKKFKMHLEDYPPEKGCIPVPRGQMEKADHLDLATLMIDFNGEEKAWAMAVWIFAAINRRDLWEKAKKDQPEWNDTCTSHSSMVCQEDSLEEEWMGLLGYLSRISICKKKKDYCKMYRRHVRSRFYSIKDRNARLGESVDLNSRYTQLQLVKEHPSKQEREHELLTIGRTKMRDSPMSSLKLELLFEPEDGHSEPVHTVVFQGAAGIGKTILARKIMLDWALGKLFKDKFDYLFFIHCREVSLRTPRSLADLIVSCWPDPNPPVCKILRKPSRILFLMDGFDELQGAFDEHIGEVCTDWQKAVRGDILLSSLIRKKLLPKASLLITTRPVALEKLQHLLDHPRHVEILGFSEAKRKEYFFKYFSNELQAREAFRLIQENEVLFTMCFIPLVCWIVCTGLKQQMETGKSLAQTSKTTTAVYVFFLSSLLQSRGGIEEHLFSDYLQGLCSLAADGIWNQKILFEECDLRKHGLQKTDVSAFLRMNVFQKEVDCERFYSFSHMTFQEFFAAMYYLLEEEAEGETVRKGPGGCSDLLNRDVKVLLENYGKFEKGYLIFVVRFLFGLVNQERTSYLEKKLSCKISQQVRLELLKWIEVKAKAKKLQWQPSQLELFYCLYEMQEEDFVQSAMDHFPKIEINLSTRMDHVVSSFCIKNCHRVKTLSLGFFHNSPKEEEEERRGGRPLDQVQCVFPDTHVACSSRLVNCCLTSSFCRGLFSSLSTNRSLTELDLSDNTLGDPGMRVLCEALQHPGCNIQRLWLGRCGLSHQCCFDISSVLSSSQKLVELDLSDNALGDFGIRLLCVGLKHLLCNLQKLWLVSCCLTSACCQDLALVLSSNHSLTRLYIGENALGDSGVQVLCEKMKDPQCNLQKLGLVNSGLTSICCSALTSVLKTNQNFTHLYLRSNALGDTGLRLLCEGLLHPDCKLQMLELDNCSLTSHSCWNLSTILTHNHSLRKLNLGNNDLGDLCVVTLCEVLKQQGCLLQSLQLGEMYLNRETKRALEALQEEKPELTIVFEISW

Colon [2] = assay: Anti-colitis activity against DSS-induced ulcerative colitis mouse model assessed as decrease in infiltration of inflammatory cells in colon tissue at 0.2 to 0.6 mg/kg, ip treated every 72 hrs for 9 days by H and E staining based analysis; format: functional, organism-based; details: dose 0.2-0.6 mg/kg, time 9.0 day
Summary of the method: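 Colons were taken on day 9 from 2.5% DSS-fed mice (DSS days 1–7). Dosing was i.p. 0.2 or 0.6 mg kg−1 in 50% PEG300 on days 2, 5, 8. H&E-stained sections imaged at ×20 and scored for inflammatory infiltration, goblet cell depletion and crypt loss.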

[3] = target: NACHT, LRR and PYD domains-containing protein 3 (Mus musculus) (UniProt Q8R4B8); assay: Inhibition of NLRP3 inflammasome activation in mouse BMDM cells assessed as reduction in LPS-stimulated IL-1beta level at 50 to 200 nM pretreated for 1 hr followed by imiquimod treatment for 2 hrs by ELISA; format: cell-based; details: dose 50-200 nM, time 3.0 hrs
Summary of the method: (§1)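 Bone-marrow macrophages in RPMI 1640/10% FBS/M-CSF. LPS priming at 0.5 μg mL−1 for 3 h, compound 1 h. NLRP3 then triggered by nigericin 10 μM for 0.5 h or imiquimod 900 μM for 2 h. Supernatant IL-1β by ELISA.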

Mus musculus [4] = assay: Anti-colitis activity against DSS-induced ulcerative colitis mouse model assessed as increase in colon length at 0.2 to 0.6 mg/kg, ip treated every 72 hrs for 9 days; format: functional, organism-based; details: dose 0.2-0.6 mg/kg, time 9.0 day
Summary of the method: (§2)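 Mice given 2.5% DSS water days 1–7, then water to day 9. Dosing: i.p. 0.2 or 0.6 mg kg−1 in 50% PEG300 on days 2, 5, 8. Body weight and fecal occult blood scored daily. Colon length measured after sacrifice on day 9. Mean ± s.e.m.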

Intestine = assay: Anti-colitis activity against DSS-induced ulcerative colitis mouse model assessed as decrease in STAT-1 level in intestinal tissue at 0.2 to 0.6 mg/kg, ip treated every 72 hrs for 9 days by Western blot analysis; format: functional, organism-based; details: dose 0.2-0.6 mg/kg, time 9.0 day
Summary of the method: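 DSS model (2.5% in drinking water days 1–7, water days 8–9). Dosing was i.p. at 0.2 and 0.6 mg kg−1 in 50% PEG300 on days 2, 5, 8. Intestinal tissue taken at sacrifice on day 9. Lysed in RIPA with protease inhibitor and BCA-quantified, then run on SDS-PAGE/PVDF and probed for STAT1, STAT3, STAT5 and caspase-1. ECL detection.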

[5] = target: NACHT, LRR and PYD domains-containing protein 3 (Mus musculus) (UniProt Q8R4B8); assay: Inhibition of NLRP3 inflammasome activation in mouse J774.A1 cells assessed as reduction in mature IL-1beta release at 50 to 200 nM pretreated for 1 hr followed by nigericin treatment for 1 hr by Western blot analysis; format: cell-based; details: dose 50-200 nM, time 2.0 hrs
Summary of the method: (§3)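 J774A.1 cells, LPS 1 μg mL−1 for 5 h, compound exposure, nigericin 10 μM 1 h. RIPA lysis with protease inhibitor and BCA quantitation, then SDS-PAGE/PVDF. Blocked 5% milk, primary antibodies overnight at 4 °C, HRP secondaries, ECL detection.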

[6] = target: Nlrp3/Pycard (Mus musculus) (UniProt Q8R4B8+Q9EPB4); assay: Inhibition of NLRP3-ASC interaction in LPS-treated mouse J774.A1 cells at 50 to 200 nM pretreated for 1 hr followed by nigericin treatment for 1 hr by Co-IP assay; format: cell-based; details: dose 50-200 nM, time 2.0 hrs
Nlrp3/Pycard (Mus musculus), sequence (Q8R4B8 whole entry, looked up): as the sequence (Q8R4B8 whole entry, the tested form may be a part) above
Nlrp3/Pycard (Mus musculus), sequence (Q9EPB4 whole entry, looked up): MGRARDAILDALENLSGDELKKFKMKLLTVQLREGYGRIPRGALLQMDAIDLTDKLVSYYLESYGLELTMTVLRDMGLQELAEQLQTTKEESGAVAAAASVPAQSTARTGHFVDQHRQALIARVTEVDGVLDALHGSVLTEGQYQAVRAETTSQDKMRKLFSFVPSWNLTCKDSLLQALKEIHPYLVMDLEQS
Summary of the method: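 Primed/treated J774A.1 cells (LPS 1 μg mL−1 5 h, compound, nigericin 10 μM 1 h) lysed on ice 30 min. Precleared with Protein A/G agarose overnight at 4 °C, then primary antibody (IgG control) overnight at 4 °C. Protein A/G added 6 h, beads washed five times with D-PBS, boiled in SDS buffer and western blotted.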

Mus musculus [7] = assay: Anti-colitis activity against DSS-induced ulcerative colitis mouse model assessed as decrease in hemafecia at 0.2 to 0.6 mg/kg, ip treated every 72 hrs for 9 days; format: functional, organism-based; details: dose 0.2-0.6 mg/kg, time 9.0 day
Summary of the method: as §2

[8] = target: NACHT, LRR and PYD domains-containing protein 3 (Mus musculus) (UniProt Q8R4B8); assay: Inhibition of NLRP3 inflammasome activation in mouse BMDM cells assessed as reduction in LPS-stimulated ASC specks formation at 50 to 200 nM pretreated for 1 hr followed by nigericin treatment for 30 mins by immunofluorescence analysis; format: cell-based; details: dose 50-200 nM, time 1.5 hrs
Summary of the method: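 BMDMs primed with LPS 1.5 μg mL−1 for 3 h at 37 °C, compound for 1 h, nigericin 10 μM for 30 min. Fixed in 4% paraformaldehyde and permeabilized with 1% Triton X-100. Blocked in 1% BSA, primary antibody overnight at 4 °C, rhodamine secondary plus DAPI. ASC specks counted by fluorescence microscopy.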

Colon [9] = assay: Anti-colitis activity against DSS-induced ulcerative colitis mouse model assessed as decrease in IL-1beta level in colon tissue at 0.2 to 0.6 mg/kg, ip treated every 72 hrs for 9 days by ELISA; format: functional, organism-based; details: dose 0.2-0.6 mg/kg, time 9.0 day
Summary of the method: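 Colitis induced with 2.5% DSS in drinking water on days 1–7, plain water days 8–9. Compound given i.p. at 0.2 and 0.6 mg kg−1 in 50% PEG300 on days 2, 5 and 8. Mice killed on day 9; colon tissue cytokines measured by ELISA. Mean ± s.e.m.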

[10] = target: NACHT, LRR and PYD domains-containing protein 3 (Mus musculus) (UniProt Q8R4B8); assay: Inhibition of NLRP3 inflammasome activation in mouse J774.A1 cells assessed as reduction in caspase-1 p20 subunits release at 50 to 200 nM pretreated for 1 hr followed by nigericin treatment for 1 hr by Western blot analysis; format: cell-based; details: dose 50-200 nM, time 2.0 hrs
Summary of the method: as §3

J774.A1 = assay: Inhibition of intracellular ROS generation in mouse J774.A1 cells at 0.125 to 0.5 uM pretreated for 1 hr followed by nigericin treatment for 1 hr by DCFH-DA staining based fluorescence microscopy; format: functional, cell-based; details: dose 0.125-0.5 µM, time 2.0 hrs
Summary of the method: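 J774A.1 cells processed through NLRP3 activation protocol (LPS 1 μg mL−1 5 h, compound, nigericin 10 μM 1 h). Loaded with DCFH-DA 20 μM at 37 °C for 30 min and washed twice with D-PBS. Fluorescence read at Ex/Em 492/520.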

[11] = target: NACHT, LRR and PYD domains-containing protein 3 (Mus musculus) (UniProt Q8R4B8); assay: Inhibition of NLRP3 inflammasome activation in mouse BMDM cells assessed as reduction in LPS-stimulated IL-1beta level at 50 to 200 nM pretreated for 1 hr followed by nigericin treatment for 30 mins by ELISA; format: cell-based; details: dose 50-200 nM, time 1.5 hrs
Summary of the method: as §1

inhibition [1]: Active
inhibition [3]: Active
inhibition [5]: Active
inhibition [6]: Active
inhibition [8]: Active
inhibition [10]: Active
inhibition [11]: Active
Structure (SMILES): Cc1cc(/C=C/C(=O)c2ccc(C(=O)N[C@@H](Cc3ccccc3)C(=O)N[C@@H](CC(C)C)B(O)O)cc2)cc(C)c1O
Activity (Colon [2]): Active
Activity (Mus musculus [4]): Active
Activity (Intestine): Active
Activity (Mus musculus [7]): Active
Activity (Colon [9]): Active
inhibition (J774.A1): inactive
